# Data taken from ChEMBL document CHEMBL3734675, “Synthesis, antimycobacterial and antibacterial activity of fluoroquinolone derivatives containing an 3-alkoxyimino-4-(cyclopropylanimo)methylpyrrolidine moiety” (2015).
# Assays:
# Assay type in all cases: functional
# [1] = test system: Streptococcus pneumoniae; experiment: Antibacterial activity against methicillin-resistant Streptococcus pneumoniae ATCC 19615 after 18 to 24 hrs by two-fold serial dilution method
# Method in brief: (§1)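 Agar media, standard twofold serial dilution. MIC is the lowest concentration giving complete inhibition of bacterial growth after incubation at 35 °C for 18–24 h. Ciprofloxacin and levofloxacin were run as comparators.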
# [2] = test system: Klebsiella pneumoniae; experiment: Antibacterial activity against Klebsiella pneumoniae 14-3 after 18 to 24 hrs by two-fold serial dilution method
# Method in brief: (§2)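 Twofold serial dilution in agar media against Gram-positive and Gram-negative strains. Plates incubated at 35 °C for 18–24 h. MIC read as the lowest compound concentration giving complete inhibition of bacterial growth.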
# [3] = test system: Enterococcus faecium; experiment: Antibacterial activity against Enterococcus faecium 14-5 after 18 to 24 hrs by two-fold serial dilution method; method in brief: as §2
# [4] = test system: Escherichia coli; experiment: Antibacterial activity against extended-spectrum beta-lactamase producing Escherichia coli 14-1 after 18 to 24 hrs by two-fold serial dilution method; method in brief: as §2
# [5] = test system: Escherichia coli; experiment: Antibacterial activity against extended-spectrum beta-lactamase producing Escherichia coli 14-2 after 18 to 24 hrs by two-fold serial dilution method; method in brief: as §2
# [6] = test system: Escherichia coli; experiment: Antibacterial activity against Escherichia coli 14-2 after 18 to 24 hrs by two-fold serial dilution method; method in brief: as §2
# [7] = test system: Klebsiella pneumoniae; experiment: Antibacterial activity against Klebsiella pneumoniae 14-1 after 18 to 24 hrs by two-fold serial dilution method; method in brief: as §2
# [8] = test system: Escherichia coli; experiment: Antibacterial activity against Escherichia coli 14-1 after 18 to 24 hrs by two-fold serial dilution method; method in brief: as §2
# [9] = test system: Staphylococcus epidermidis; experiment: Antibacterial activity against methicillin-sensitive Staphylococcus epidermidis 14-2 after 18 to 24 hrs by two-fold serial dilution method; method in brief: as §2
# [10] = test system: Pseudomonas aeruginosa; experiment: Antibacterial activity against Pseudomonas aeruginosa ATCC 27853 after 18 to 24 hrs by two-fold serial dilution method; method in brief: as §2
# [11] = test system: Enterococcus faecalis; experiment: Antibacterial activity against Enterococcus faecalis 14-1 after 18 to 24 hrs by two-fold serial dilution method; method in brief: as §2
# [12] = test system: Klebsiella pneumoniae; experiment: Antibacterial activity against extended-spectrum beta-lactamase producing Klebsiella pneumoniae 14-17 after 18 to 24 hrs by two-fold serial dilution method; method in brief: as §2
# [13] = test system: Klebsiella pneumoniae; experiment: Antibacterial activity against Klebsiella pneumoniae 14-2 after 18 to 24 hrs by two-fold serial dilution method; method in brief: as §2
# [14] = test system: Klebsiella pneumoniae; experiment: Antibacterial activity against extended-spectrum beta-lactamase producing Klebsiella pneumoniae 14-19 after 18 to 24 hrs by two-fold serial dilution method; method in brief: as §2
# [15] = test system: Staphylococcus aureus; experiment: Antibacterial activity against methicillin-resistant Staphylococcus aureus 14-5 after 18 to 24 hrs by two-fold serial dilution method; method in brief: as §1
# [16] = test system: Pseudomonas aeruginosa; experiment: Antibacterial activity against Pseudomonas aeruginosa 14-9 after 18 to 24 hrs by two-fold serial dilution method; method in brief: as §2
# [17] = test system: Staphylococcus aureus; experiment: Antibacterial activity against methicillin-resistant Staphylococcus aureus 14-4 after 18 to 24 hrs by two-fold serial dilution method; method in brief: as §1
# [18] = test system: Staphylococcus aureus; experiment: Antibacterial activity against methicillin-sensitive Staphylococcus aureus 14-3 after 18 to 24 hrs by two-fold serial dilution method; method in brief: as §2
# [19] = test system: Klebsiella pneumoniae; experiment: Antibacterial activity against Klebsiella pneumoniae 14-4 after 18 to 24 hrs by two-fold serial dilution method; method in brief: as §2
# [20] = test system: Staphylococcus epidermidis; experiment: Antibacterial activity against methicillin-resistant Staphylococcus epidermidis 14-39 after 18 to 24 hrs by two-fold serial dilution method; method in brief: as §1
# [21] = test system: Pseudomonas aeruginosa; experiment: Antibacterial activity against Pseudomonas aeruginosa 14-15 after 18 to 24 hrs by two-fold serial dilution method; method in brief: as §2
# [22] = test system: Klebsiella pneumoniae; experiment: Antibacterial activity against extended-spectrum beta-lactamase producing Klebsiella pneumoniae 14-18 after 18 to 24 hrs by two-fold serial dilution method; method in brief: as §2
# [23] = test system: Pseudomonas aeruginosa; experiment: Antibacterial activity against Pseudomonas aeruginosa 14-16 after 18 to 24 hrs by two-fold serial dilution method; method in brief: as §2
# [24] = test system: Enterococcus faecium; experiment: Antibacterial activity against Enterococcus faecium 14-6 after 18 to 24 hrs by two-fold serial dilution method; method in brief: as §2
# [25] = test system: Staphylococcus aureus; experiment: Antibacterial activity against methicillin-sensitive Staphylococcus aureus 14-4 after 18 to 24 hrs by two-fold serial dilution method; method in brief: as §2
# [26] = test system: Staphylococcus aureus; experiment: Antibacterial activity against Staphylococcus aureus CMCC 26003 after 18 to 24 hrs by two-fold serial dilution method; method in brief: as §2
# [27] = test system: Enterococcus faecium; experiment: Antibacterial activity against Enterococcus faecium 14-2 after 18 to 24 hrs by two-fold serial dilution method; method in brief: as §2
# [28] = test system: Pseudomonas aeruginosa; experiment: Antibacterial activity against Pseudomonas aeruginosa 14-14 after 18 to 24 hrs by two-fold serial dilution method; method in brief: as §2
# [29] = test system: Staphylococcus epidermidis; experiment: Antibacterial activity against methicillin-resistant Staphylococcus epidermidis 14-22 after 18 to 24 hrs by two-fold serial dilution method; method in brief: as §1
# [30] = test system: Staphylococcus epidermidis; experiment: Antibacterial activity against methicillin-resistant Staphylococcus epidermidis 14-37 after 18 to 24 hrs by two-fold serial dilution method; method in brief: as §1
# [31] = test system: Escherichia coli; experiment: Antibacterial activity against Escherichia coli ATCC 25922 after 18 to 24 hrs by two-fold serial dilution method; method in brief: as §2
# [32] = test system: Staphylococcus aureus; experiment: Antibacterial activity against methicillin-sensitive Staphylococcus aureus 14-1 after 18 to 24 hrs by two-fold serial dilution method; method in brief: as §2
# [33] = test system: Staphylococcus epidermidis; experiment: Antibacterial activity against methicillin-resistant Staphylococcus epidermidis 14-21 after 18 to 24 hrs by two-fold serial dilution method; method in brief: as §1
# [34] = test system: Enterococcus faecalis; experiment: Antibacterial activity against Enterococcus faecalis 14-2 after 18 to 24 hrs by two-fold serial dilution method; method in brief: as §2
SMILES,MIC [2] [µg/mL],MIC [3] [µg/mL],MIC [7] [µg/mL],MIC [9] [µg/mL],MIC [11] [µg/mL],MIC [13] [µg/mL],MIC [14] [µg/mL],MIC [17] [µg/mL],MIC [19] [µg/mL],MIC [20] [µg/mL],MIC [24] [µg/mL],MIC [25] [µg/mL],MIC [26] [µg/mL],MIC [27] [µg/mL],MIC [29] [µg/mL],MIC [30] [µg/mL],MIC [31] [µg/mL],MIC [32] [µg/mL],MIC [33] [µg/mL],MIC [34] [µg/mL],also measured
O=C(O)c1cn(C2CC2)c2nc(N3C/C(=N/OCc4ccccc4)C(CNC4CC4)C3)c(F)cc2c1=O (stereo unspecified),128,32,64,64,64,64,128,> 128,> 128,32,8,8,< 0.008,16,16,16,4,8,16,1,MIC [1]: 8 µg/mL; MIC [4]: 32 µg/mL; MIC [5]: > 128 µg/mL; MIC [6]: > 128 µg/mL; MIC [8]: > 128 µg/mL; MIC [10]: 64 µg/mL; MIC [12]: 128 µg/mL; MIC [15]: 16 µg/mL; MIC [16]: 64 µg/mL; MIC [18]: 4 µg/mL; MIC [21]: 128 µg/mL; MIC [22]: 128 µg/mL; MIC [23]: 64 µg/mL; MIC [28]: 64 µg/mL
CC1(CNC2CC2)CN(c2nc3c(cc2F)c(=O)c(C(=O)O)cn3C2CC2)C/C1=N/OCc1ccccc1 (stereo unspecified),> 128,2,64,16,64,64,128,2,> 128,2,4,0.5,< 0.008,4,4,2,1,2,8,0.25,MIC [1]: 0.5 µg/mL; MIC [4]: 32 µg/mL; MIC [5]: > 128 µg/mL; MIC [6]: > 128 µg/mL; MIC [8]: > 128 µg/mL; MIC [10]: 64 µg/mL; MIC [12]: 128 µg/mL; MIC [15]: 2 µg/mL; MIC [16]: 64 µg/mL; MIC [18]: 0.5 µg/mL; MIC [21]: 128 µg/mL; MIC [22]: 128 µg/mL; MIC [23]: 128 µg/mL; MIC [28]: 128 µg/mL
O=C(O)c1cn(C2CC2)c2cc(N3CCNCC3)c(F)cc2c1=O [CIPROFLOXACIN],> 128,128,32,> 128,64,16,64,> 128,32,128,> 128,0.5,0.5,32,128,128,< 0.008,32,64,1,MIC [1]: 2 µg/mL; MIC [12]: 0.5 µg/mL; MIC [21]: 1 µg/mL; MIC [22]: 0.5 µg/mL; MIC [23]: 1 µg/mL; MIC [28]: 1 µg/mL
C[C@H]1COc2c(N3CCN(C)CC3)c(F)cc3c(=O)c(C(=O)O)cn1c23.C[C@H]1COc2c(N3CCN(C)CC3)c(F)cc3c(=O)c(C(=O)O)cn1c23.O [LEVOFLOXACIN],32,64,16,> 128,128,8,64,64,16,64,64,0.5,0.25,32,32,64,0.125,8,64,1,MIC [4]: 4 µg/mL; MIC [5]: 8 µg/mL; MIC [6]: 8 µg/mL; MIC [8]: 8 µg/mL; MIC [15]: 8 µg/mL; MIC [16]: 0.5 µg/mL; MIC [18]: 0.125 µg/mL
